# Bioassay records deposited in PubChem by Broad Institute.
# This is one part of a sample in which hits are shown more often than they occur.
# Xi reactivation – activators of inactive X chromosome reactivation, primary screen, imaging, XiGFP fibroblasts, GFP high-content imaging, set 2; activation, % at 7.58 µM; hit rate 0.055% among 360,000; XiGFP mouse fibroblasts, % GFP-positive cells imaging, 3 d; cells co-treated with 5-aza-dC sensitizer; scaled so ellipticine positive control = 100%;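 active = mean normalized replicate activation at least 10% and every replicate at or above 10%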;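 also: 0% = median of on-plate neutral control wells and 100% = ellipticine 6 µM median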
#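 Material: XiGFP fibroblasts, SV40-immortalized; Buffer or medium: DMEM containing 5-aza-dC; Compound dosing: single point; Times: 3 days compound exposure.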
# E-selectin induc – E-selectin induction in HUVECs, primary screen, imaging, HUVEC, immunofluorescence imaging, single point | normalized: neutral wells 0, TNF-alpha wells 100 | activation, % at 7.58 µM | P16581 | hit rate 0.37% among 260,000;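 active = mean E-selectin-positive cell signal at least 10% of the positive control, reached in at least 60% of replicates, without over 20% cell loss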
# Target sequence (P16581 whole entry, looked up): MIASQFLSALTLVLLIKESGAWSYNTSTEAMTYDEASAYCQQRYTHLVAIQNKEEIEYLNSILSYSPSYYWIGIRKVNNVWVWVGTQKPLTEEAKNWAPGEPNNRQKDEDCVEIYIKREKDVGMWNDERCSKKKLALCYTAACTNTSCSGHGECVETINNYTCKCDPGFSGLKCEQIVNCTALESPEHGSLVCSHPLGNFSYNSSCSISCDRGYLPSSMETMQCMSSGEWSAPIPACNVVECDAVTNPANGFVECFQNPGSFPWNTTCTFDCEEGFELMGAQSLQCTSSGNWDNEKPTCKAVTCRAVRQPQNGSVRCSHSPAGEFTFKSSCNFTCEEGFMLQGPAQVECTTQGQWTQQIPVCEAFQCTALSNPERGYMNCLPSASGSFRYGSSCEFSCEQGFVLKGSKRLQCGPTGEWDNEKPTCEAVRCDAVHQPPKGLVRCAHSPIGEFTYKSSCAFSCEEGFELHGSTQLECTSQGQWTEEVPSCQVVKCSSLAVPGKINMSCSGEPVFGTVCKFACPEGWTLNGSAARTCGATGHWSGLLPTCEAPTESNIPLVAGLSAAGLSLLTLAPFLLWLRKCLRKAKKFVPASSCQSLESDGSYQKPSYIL
#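 System: HUVEC, human umbilical vein endothelial cells; quantity: 3,000 cells/well; buffer or medium: EGM-2 medium, gelatin-coated wells; dosing: single-point compound dose; detection: immunofluorescence imaging; evaluation: % PE-positive cells; benchmarks: TNF-alpha, DMSO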
# Active calls of the source: *; x = no result shown; ! = not confirmed by another sample.
SMILES,Xi reactivation,E-selectin induc
CCC(=O)N1CC2(C1)CN(CC1CCOCC1)[C@@H](CO)c1c2c2ccc(OC)cc2n1C,0.1,0.2
Cc1ccc2c(c1)S/C(=C\c1cccc[n+]1C)N2CCO,0.0,0.1
COc1ccc(S(=O)(=O)N2CC[C@@H]3[C@H]2c2cc(-c4ccc(C#N)cc4)ccc2N[C@@H]3CO)cc1,-0.1,-0.6
COc1ccc(S(=O)(=O)Nc2ccc3c(c2)C(=O)N([C@H](C)CO)C[C@@H](C)[C@@H](CN(C)Cc2ccc(Cl)c(Cl)c2)O3)cc1,-0.2,29.0*
C[C@H](CO)N1C[C@H](C)[C@H](CN(C)Cc2ccc(C(=O)Nc3ccccc3N)cc2)Oc2c(NC(=O)c3ccncc3)cccc2C1=O,1.8,0.0
CC(=O)N(C)C[C@@H]1Oc2c(N)cccc2C(=O)N(C)C[C@@H]1C,0.3,x
C[C@@H]1CN([C@H](C)CO)C(=O)c2cccc(NC(=O)C3CCCCC3)c2O[C@H]1CN(C)Cc1ccccc1,0.3,0.4
CC(C)NC(=O)Nc1ccc2c(c1)C(=O)N(C)[C@H]1CC[C@H](CC(=O)NCC(F)(F)F)O[C@@H]1CO2,0.5,0.0
COc1ccc(S(=O)(=O)Nc2ccc3c(c2)C(=O)N([C@@H](C)CO)C[C@H](C)[C@H](CN(C)Cc2ccc(Cl)c(Cl)c2)O3)cc1,-0.2,-9.7
COc1ccc(CNS(=O)(=O)c2ccc3c(c2)C(C)(C)C(=O)N3C)cc1,0.2,126.8*
C[C@H](CO)N1C[C@H](C)[C@@H](CN(C)Cc2ccc(C(F)(F)F)cc2)OCCCC[C@H](C)Oc2ccc(NC(=O)Cc3ccccc3)cc2C1=O,0.1,-0.1
COc1ccc2c3c([nH]c2c1)[C@@H](CO)NCC31CN(S(=O)(=O)c2ccccc2)C1,0.0,1.2
CC(C)NC(=O)Nc1cccc2c1O[C@@H](CN(C)Cc1ccc(Cl)c(Cl)c1)[C@H](C)CN([C@@H](C)CO)C2=O,-0.2,-21.7
CC(C)NC(=O)N(C)C[C@@H]1Oc2ccc(N(C)C)cc2C(=O)N(C)C[C@@H]1C,0.3,x
COc1cc(NC(=S)NCc2cccnc2)cc(OC)c1,0.1,x
C[C@@H]1CN([C@@H](C)CO)C(=O)Cc2cc(NC(=O)Cn3cnnn3)ccc2O[C@H]1CN(C)C(=O)Nc1ccc(F)cc1,-0.1,86.0*
COc1ccccc1NC(=O)/C(=C\c1cccnc1)NC(=O)c1ccccc1,0.3,x
COc1ccc(S(=O)(=O)Nc2ccc3c(c2)C(=O)N([C@@H](C)CO)C[C@@H](C)[C@H](CN(C)Cc2ccc(Cl)c(Cl)c2)O3)cc1,0.0,-14.2
C[C@H](CO)N1C[C@H](C)[C@@H](CN(C)Cc2ccccc2)Oc2c(NC(=O)C3CC3)cccc2C1=O,-0.1,102.1*!
CCN(CC)P(=O)(Nc1ccc(Br)cc1)c1c(C)nn(CCC#N)c1NC(=O)c1ccc(Cl)cc1 (stereo not given),0.4,50.4*
C[C@H]1CN([C@@H](C)CO)C(=O)c2cc(NC(=O)Nc3ccc(C(F)(F)F)cc3)ccc2O[C@H]1CN(C)Cc1ccc(Oc2ccccc2)cc1,-0.1,-0.7
CN(C)c1cccc(C(=O)NCc2ccc3c(c2)OCO3)c1,0.4,29.1*
C[C@@H]1CN([C@@H](C)CO)C(=O)Cc2cc(NC(=O)Cn3cnnn3)ccc2O[C@@H]1CN(C)C(=O)Nc1ccc(F)cc1,0.2,-3.1
CCC(=O)N[C@@H]1CC[C@H](CC(=O)NCC2CC2)O[C@@H]1CO,0.2,x
Cc1cc([N+](=O)[O-])nn1CC(=O)N1CCOCC1,0.1,0.1
SMILES,Xi reactivation,E-selectin induc
C[C@@H]1CN([C@H](C)CO)C(=O)Cc2cc(NS(=O)(=O)c3cn(C)cn3)ccc2O[C@@H]1CN(C)Cc1ccc(C(=O)Nc2ccccc2N)cc1,-0.5,-0.2
C[C@@H]1CN([C@H](C)CO)C(=O)c2cccc(NC(=O)Nc3ccc(F)cc3)c2O[C@@H]1CN(C)S(=O)(=O)c1cn(C)cn1,0.0,80.4*
C[C@H](CO)N1C[C@H](C)[C@@H](CN(C)Cc2ccncc2)Oc2ccc(NS(C)(=O)=O)cc2CC1=O,0.0,-4.5
CCCNC(=O)N1CC2(CN(Cc3ccc(OC)cc3)C2)c2c(n(C)c3cc(OC)ccc23)[C@@H]1CO,0.1,0.3
COc1ccc(S(=O)(=O)Nc2ccc3c(c2)CC(=O)N([C@H](C)CO)C[C@H](C)[C@H](CN(C)C(=O)NC2CCCCC2)O3)cc1,0.3,76.5*
O=C1/C(=C\c2c(NCCOCCO)nc3ccccn3c2=O)SC(=S)N1Cc1ccco1,1.0,72.7*
CCn1nc(C)c(NC(=O)c2ccc(Cl)cc2)c1C,0.1,-1.2
COc1ccc2c3c([nH]c2c1)[C@@H](CO)N(C(=O)c1ccccn1)CC31CN(C(=O)C2CCCCC2)C1,0.4,x
